This is an account of results in ChEMBL document CHEMBL1153598, “Syntheses of low-hemolytic antimicrobial gratisin peptides” (Bioorg Med Chem Lett, 2009).

What is called MIC is the lowest concentration that inhibits growth of the organism. Higher therefore signals a need for much substance.

Molecules are shown by their SMILES. Converted amounts (≈) assume the structure as drawn. Non-standard residues stand in square brackets, D forms with d. Residues, ends and D or L forms follow the SMILES beside them. Orn = NCCC[C@H](N)C(=O)O

In data set [1] the test system is Staphylococcus aureus. Kind of data set: Antibiotic activity against Staphylococcus aureus NBRC 12732 by microplate dilution assay. It is filed as functional. A digest of the protocol: (§1)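 Minimum inhibitory concentration determined by microplate dilution, inoculum 10⁶ organisms per ml. Strains tested: Bacillus subtilis NBRC 3513, Bacillus megaterium ATCC 19213, Staphylococcus epidermidis NBRC 12933, Staphylococcus aureus NBRC 12732, Pseudomonas aeruginosa NBRC 3080, Escherichia coli NBRC 12734. MIC reported in µg/mL.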

For data set [2], the system named is Bacillus subtilis. Description: Antibiotic activity against Bacillus subtilis NBRC 3513 by microplate dilution assay. Format: functional. The procedure, abridged: as §1
Data set [3] concerns Pseudomonas aeruginosa. Kind of data set: Antibiotic activity against Pseudomonas aeruginosa NBRC 3080 by microplate dilution assay. Format: functional. The procedure, abridged: as §1
A short description of data set [4]: Cytotoxicity against human red blood cells assessed as hemolysis after 30 mins. Format: cell-based. As to conditions: erythrocyte, 0.5 h.
The subject of data set [5] is Escherichia coli. Description: Antibiotic activity against Escherichia coli NBRC 12734 by microplate dilution assay. Format: functional. The procedure, abridged: as §1
The subject of data set [6] is Staphylococcus epidermidis. Kind of data set: Antibiotic activity against Staphylococcus epidermidis NBRC 12933 by microplate dilution assay. Format: functional. The procedure, abridged:
as §1

For data set [7], the system named is Priestia megaterium. Kind of data set: Antibiotic activity against Bacillus megaterium ATCC 19213 by microplate dilution assay. Format: functional. A digest of the protocol:
as §1

Turning to `CC(C)C[C@@H]1NC(=O)[C@H](CCCN)NC(=O)[C@H](C(C)C)NC(=O)[C@@H](CCC(N)=O)NC(=O)[C@@H]2CCCN2C(=O)[C@@H](Cc2ccccc2)NC(=O)[C@H](CC(C)C)NC(=O)[C@H](CCCN)NC(=O)[C@H](C(C)C)NC(=O)[C@@H](CCC(N)=O)NC(=O)[C@@H]2CCCN2C(=O)[C@@H](Cc2ccccc2)NC1=O`, the MIC was 25 µg/mL (≈ 17.9 µM) in data set [1]; 12.5 µg/mL (≈ 8.94 µM) in data set [2]; > 100 µg/mL in data set [3]; > 100 µg/mL in data set [5]; 25 µg/mL (≈ 17.9 µM) in data set [6]; 12.5 µg/mL (≈ 8.94 µM) in data set [7]. Moreover, the Activity entry in data set [4] is recorded as “Dose-dependent effect”.
Take `CC(C)C[C@@H]1NC(=O)[C@H](CCCN)NC(=O)[C@H](C(C)C)NC(=O)[C@@H](CCCN)NC(=O)[C@@H]2CCCN2C(=O)[C@@H](Cc2ccccc2)NC(=O)[C@H](CC(C)C)NC(=O)[C@H](CCCN)NC(=O)[C@H](C(C)C)NC(=O)[C@@H](CCCN)NC(=O)[C@@H]2CCCN2C(=O)[C@@H](Cc2ccccc2)NC1=O`: the MIC was 6.25 µg/mL (≈ 4.56 µM) in data set [1]; 6.25 µg/mL (≈ 4.56 µM) in data set [2]; 25 µg/mL (≈ 18.3 µM) in data set [3]; 25 µg/mL (≈ 18.3 µM) in data set [5]; 6.25 µg/mL (≈ 4.56 µM) in data set [6]; 6.25 µg/mL (≈ 4.56 µM) in data set [7]. In addition, the Activity entry in data set [4] is “Dose-dependent effect”.
Regarding `CC(C)C[C@@H]1NC(=O)[C@H](CCCN)NC(=O)[C@H](C(C)C)NC(=O)[C@@H](Cc2cnc[nH]2)NC(=O)[C@@H]2CCCN2C(=O)[C@@H](Cc2ccccc2)NC(=O)[C@H](CC(C)C)NC(=O)[C@H](CCCN)NC(=O)[C@H](C(C)C)NC(=O)[C@@H](Cc2cnc[nH]2)NC(=O)[C@@H]2CCCN2C(=O)[C@@H](Cc2ccccc2)NC1=O`, the minimal inhibitory concentration (MIC) in data set [1] was 12.5 µg/mL (≈ 8.83 µM); in data set [2], 12.5 µg/mL (≈ 8.83 µM); in data set [3] it was > 100 µg/mL; in data set [5], > 100 µg/mL; in data set [6], 25 µg/mL (≈ 17.7 µM); in data set [7], 12.5 µg/mL (≈ 8.83 µM). The Activity entry in data set [4] is “Dose-dependent effect”.
As for `CC(C)C[C@@H]1NC(=O)[C@H](CCCN)NC(=O)[C@H](C(C)C)NC(=O)[C@@H](CCCNC(=N)N)NC(=O)[C@@H]2CCCN2C(=O)[C@@H](Cc2ccccc2)NC(=O)[C@H](CC(C)C)NC(=O)[C@H](CCCN)NC(=O)[C@H](C(C)C)NC(=O)[C@@H](CCCNC(=N)N)NC(=O)[C@@H]2CCCN2C(=O)[C@@H](Cc2ccccc2)NC1=O`, the MIC in data set [1] is 3.13 µg/mL (≈ 2.15 µM); in data set [2], 6.25 µg/mL (≈ 4.3 µM); in data set [3], 12.5 µg/mL (≈ 8.6 µM); in data set [5], 12.5 µg/mL (≈ 8.6 µM); in data set [6], 6.25 µg/mL (≈ 4.3 µM); in data set [7], 3.13 µg/mL (≈ 2.15 µM). In data set [4], the Activity result was “Dose-dependent effect”.
As to `CC(C)C[C@@H]1NC(=O)[C@H](CCCN)NC(=O)[C@H](C(C)C)NC(=O)CNC(=O)[C@@H]2CCCN2C(=O)[C@@H](Cc2ccccc2)NC(=O)[C@H](CC(C)C)NC(=O)[C@H](CCCN)NC(=O)[C@H](C(C)C)NC(=O)CNC(=O)[C@@H]2CCCN2C(=O)[C@@H](Cc2ccccc2)NC1=O`, the MIC is 100 µg/mL (≈ 79.6 µM) in data set [1]; 100 µg/mL (≈ 79.6 µM) in data set [2]; > 100 µg/mL in data set [3]; > 100 µg/mL in data set [5]; > 100 µg/mL in data set [6]; 100 µg/mL (≈ 79.6 µM) in data set [7]. For the same molecule, the Activity entry in data set [4] is listed as “Dose-dependent effect”.
Take `CCC[C@H]1NC(=O)[C@@H]2CCCN2C(=O)[C@@H](Cc2ccccc2)NC(=O)[C@H](CC(C)C)NC(=O)[C@H](CCCN)NC(=O)[C@H](C(C)C)NC(=O)[C@@H](CCC)NC(=O)[C@@H]2CCCN2C(=O)[C@@H](Cc2ccccc2)NC(=O)[C@H](CC(C)C)NC(=O)[C@H](CCCN)NC(=O)[C@H](C(C)C)NC1=O`: the MIC was 12.5 µg/mL (≈ 9.33 µM) in data set [1]; 12.5 µg/mL (≈ 9.33 µM) in data set [2]; > 100 µg/mL in data set [3]; > 100 µg/mL in data set [5]; 25 µg/mL (≈ 18.7 µM) in data set [6]; 12.5 µg/mL (≈ 9.33 µM) in data set [7]. In addition, the Activity result in data set [4] is recorded as “Dose-dependent effect”.
Consider `CC(C)C[C@@H]1NC(=O)[C@H](CCCN)NC(=O)[C@H](C(C)C)NC(=O)[C@@H](CCC(=O)O)NC(=O)[C@@H]2CCCN2C(=O)[C@@H](Cc2ccccc2)NC(=O)[C@H](CC(C)C)NC(=O)[C@H](CCCN)NC(=O)[C@H](C(C)C)NC(=O)[C@@H](CCC(=O)O)NC(=O)[C@@H]2CCCN2C(=O)[C@@H](Cc2ccccc2)NC1=O`, for which the MIC in data set [1], in data set [2], in data set [3], in data set [5], in data set [6] and in data set [7] was > 100 µg/mL throughout. For the same molecule, the Activity result in data set [4] is “Dose-dependent effect”.
Turning to `CC(C)C[C@@H]1NC(=O)[C@H](CCCN)NC(=O)[C@H](C(C)C)NC(=O)[C@@H](CO)NC(=O)[C@@H]2CCCN2C(=O)[C@@H](Cc2ccccc2)NC(=O)[C@H](CC(C)C)NC(=O)[C@H](CCCN)NC(=O)[C@H](C(C)C)NC(=O)[C@@H](CO)NC(=O)[C@@H]2CCCN2C(=O)[C@@H](Cc2ccccc2)NC1=O`, the MIC in data set [1] is 100 µg/mL (≈ 76 µM); in data set [2], > 100 µg/mL; in data set [3] it was > 100 µg/mL; in data set [5], > 100 µg/mL; in data set [6], > 100 µg/mL; in data set [7], > 100 µg/mL. In data set [4], the Activity entry is on record as “Dose-dependent effect”.
Take `CC(C)C[C@@H]1NC(=O)[C@H](CCCN)NC(=O)[C@H](C(C)C)NC(=O)[C@@H](CCCCN)NC(=O)[C@@H]2CCCN2C(=O)[C@@H](Cc2ccccc2)NC(=O)[C@H](CC(C)C)NC(=O)[C@H](CCCN)NC(=O)[C@H](C(C)C)NC(=O)[C@@H](CCCCN)NC(=O)[C@@H]2CCCN2C(=O)[C@@H](Cc2ccccc2)NC1=O`: the MIC is 6.25 µg/mL (≈ 4.47 µM) in data set [1]; 6.25 µg/mL (≈ 4.47 µM) in data set [2]; 12.5 µg/mL (≈ 8.94 µM) in data set [3]; 25 µg/mL (≈ 17.9 µM) in data set [5]; 6.25 µg/mL (≈ 4.47 µM) in data set [6]; 6.25 µg/mL (≈ 4.47 µM) in data set [7]. Further, the Activity entry in data set [4] is “Dose-dependent effect”.
Take `CC(C)C[C@@H]1NC(=O)[C@H](CCCN)NC(=O)[C@H](C(C)C)NC(=O)[C@@H](C)NC(=O)[C@@H]2CCCN2C(=O)[C@@H](Cc2ccccc2)NC(=O)[C@H](CC(C)C)NC(=O)[C@H](CCCN)NC(=O)[C@H](C(C)C)NC(=O)[C@@H](C)NC(=O)[C@@H]2CCCN2C(=O)[C@@H](Cc2ccccc2)NC1=O` (cyclo(L[dF]P[dA]V[Orn]L[dF]P[dA]V[Orn])): the MIC in data set [1] is 12.5 µg/mL (≈ 9.74 µM); in data set [2], 12.5 µg/mL (≈ 9.74 µM); in data set [3] it was > 100 µg/mL; in data set [5] it was > 100 µg/mL; in data set [6], 25 µg/mL (≈ 19.5 µM); in data set [7] it was 12.5 µg/mL (≈ 9.74 µM). Further, the Activity entry in data set [4] is “Dose-dependent effect”.
For the molecule `CC(C)C[C@@H]1NC(=O)[C@H](CCCN)NC(=O)[C@H](C(C)C)NC(=O)[C@@H]2CCCN2C(=O)[C@@H](Cc2ccccc2)NC(=O)[C@H](CC(C)C)NC(=O)[C@H](CCCN)NC(=O)[C@H](C(C)C)NC(=O)[C@@H]2CCCN2C(=O)[C@@H](Cc2ccccc2)NC1=O` [GRAMICIDIN S] (cyclo(L[dF]PV[Orn]L[dF]PV[Orn])), the MIC in data set [1] stood at 3.13 µg/mL (≈ 2.74 µM); in data set [2], 3.13 µg/mL (≈ 2.74 µM); in data set [3], 25 µg/mL (≈ 21.9 µM); in data set [5], 25 µg/mL (≈ 21.9 µM); in data set [6] it was 3.13 µg/mL (≈ 2.74 µM); in data set [7], 3.13 µg/mL (≈ 2.74 µM). The Activity result in data set [4] was “Dose-dependent effect”.
Take `CC(C)C[C@@H]1NC(=O)[C@H](CCCN)NC(=O)[C@H](C(C)C)NC(=O)[C@@H](Cc2ccc(O)cc2)NC(=O)[C@@H]2CCCN2C(=O)[C@@H](Cc2ccccc2)NC(=O)[C@H](CC(C)C)NC(=O)[C@H](CCCN)NC(=O)[C@H](C(C)C)NC(=O)[C@@H](Cc2ccc(O)cc2)NC(=O)[C@@H]2CCCN2C(=O)[C@@H](Cc2ccccc2)NC1=O` [GRATISIN]: the MIC in data set [1] is 6.25 µg/mL (≈ 4.26 µM); in data set [2], 6.25 µg/mL (≈ 4.26 µM); in data set [3], 100 µg/mL (≈ 68.1 µM); in data set [5], 100 µg/mL (≈ 68.1 µM); in data set [6] it was 12.5 µg/mL (≈ 8.52 µM); in data set [7] it was 6.25 µg/mL (≈ 4.26 µM). The Activity entry in data set [4] was “Dose-dependent effect”.
